Sampled rows, rich in hits. Any-hit rate of the full collection: about 6.4%.
H69AR growth 86K: proliferation blockers of H69AR lung cancer cells, primary screen, cell-based, human, 86K library | H69AR lung tumor viability, ATP luminescence, 72 h; hits give low values | viability, % at 10 µM | 85,000 compounds, 6% hits;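 active = viability at or below 40%; inactive = viability above 40%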;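 also: multidrug resistant small cell line overexpressing MRP-1 efflux transporter; 100% = mean luminescence of untreated control wells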
tolC growth inh: growth inhibitors of E. coli tolC mutant, primary screen, strain BW25113 ΔtolC::kan, 384-well; OD615; growth inhibition, % at 10 µM (by protocol); 65,000 compounds, 2.2% hits;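 active = growth inhibition at or above a cutoff equal to the mean over every tested compound plus 3 SD, cut at about 60% in these data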;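 also: growth measured after 20 h incubation at 37 °C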
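Doses: one dose of 10 µM final / Material: E. coli BW25113 ΔtolC::kan, tolC deletion mutant strain / Buffer or medium: LB with kanamycin 50 µg/mL / Evaluation: percent growth inhibition / Detection: optical density read at 615 nm / Incubation: 37 °C, 20 h exposure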
HUVEC inhibit: inhibitors of HUVEC proliferation, primary screen, cell-based, 384-well; CellTiter-Glo luminescence, 72 h; hits give low values; viability, % at 10 µM (by protocol); 86,000 compounds, 1.1% hits;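 active = viability at or below 30%; inactive = viability above 30%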;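 also: 100% = median luminescence of DMSO-only cell control wells on each plate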
Jurkat viability: cytotoxicity toward Jurkat T cells, primary screen, cytotoxicity control, cell-based, Jurkat E6.1, 60K MLSMR library | inhibition, % at 4 µM | 56,000 compounds, 1.2% hits | Jurkat E6.1 viability, ATP luminescence, 48 h;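 active = inhibition above the mean inhibition of all tested compounds plus 3 SD, cut at about 28% in these data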
Ecoli WT expand: growth inhibitors of wild-type E. coli, primary screen, strain BW25113, expanded library, OD600 | OD600 absorbance | growth inhibition, % at 100 µM | 98,000 compounds, 0.15% hits;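 active = growth inhibition above about 50% at one test dose, limit read from the data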;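 also: growth measured after 20 h incubation at 37 °C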
Lung fibro prol: antiproliferative effect on LL 47 fibroblasts – human, LL 47 cells, CellTiter-Glo luminescence, primary screen | LL 47 human lung fibroblast viability, ATP luminescence; hits give low values | viability, % at 10 µM | 85,000 compounds, 1.1% hits | AID 719, 2007;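 active = viability at or below 50% in the single dose screen; inactive = viability above 50%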;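 also: compound exposure lasted 72 h before the ATP readout; 100% = median luminescence of untreated cell-only wells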
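Material: human LL 47 lung fibroblast cells; quantity: 1,150 cells/well; medium: IMEM plus 15% FBS; doses: 0.1% DMSO in all compound wells; timing: overnight attachment after seeding, then 72 h compound exposure at 37 °C; detection: CellTiter-Glo luminescence; measure: % viability of median cell-only signal; controls: cell-only wells, no compound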
Active calls of the source: *; . = no result shown.

SMILES	H69AR growth 86K	tolC growth inh	HUVEC inhibit	Jurkat viability	Ecoli WT expand	Lung fibro prol
COc1ccc(C2CC(c3cccs3)=Nc3ccccc3S2)cc1 (centres undefined)	17*	.	77	.	.	89
O=C(CN1CCN(CCO)CC1)Nc1ccccc1	91	.	92	.	.	92
Nc1nnnn1/N=C/c1cc(Cl)cc(Cl)c1OCc1ccc(Cl)cc1Cl	22*	.	89	.	-14	91
CCn1c(SCC(=O)Nc2cc(C)on2)nc2c1c(=O)n(C)c(=O)n2C	101	-8	106	9	-3	97
O=C(CN(C(=O)CNC(=O)c1ccco1)c1ccc(Cl)c(Cl)c1)NC1CCCCC1	64	72*	91	5	9	96
CC1(C)CC(=O)C2=C(C1)OC(N)=C(C#N)C21C(=O)N(CN2CCOCC2)c2ccccc21 (centres undefined)	87	10	104	.	-3	105
Cn1c(=O)c2c(nc(N3CCCCC3)n2CCCNC2=NCCCC2)n(C)c1=O	98	-12	104	2	0	105
CC1(C)Cc2c(C#N)c(N3CCN(C(=O)c4ccco4)CC3)nc(Cc3ccccc3)c2CO1	55	18	21*	.	-20	79
Cc1nc2scc(-c3cccs3)c2c(=O)n1-n1cccc1	83	-1	91	2	4	90
CCOC(=O)c1c(C)oc2c1c(C=NCC1CCCO1)c(O)c1ccccc12 (centres undefined)	26*	-5	88	-1	-11	98
COc1ccccc1-c1nnc(Nc2nc3c(OC)cccc3s2)o1	.	6	.	87*	-12	.
COc1ccc(/C(N)=N/OC(=O)c2cccc([N+](=O)[O-])c2C)cc1OC	36*	.	70	.	5	93
CCOC(=O)/C(=N\Nc1ccc(OC)cc1)c1csc(Nc2ccccc2)n1	24*	.	84	.	-14	108
CSc1nsc(SC)c1C(=O)OCC(F)(F)F	93	8	103	4	5	95
O=C(Nc1ccc(N2CCN(C(=O)c3ccco3)CC2)c(Cl)c1)c1cccs1	54	71*	72	4	-17	93
N#CC1=C(C2CC2)CC(c2ccccc2)C(C#N)=C1N (centres undefined)	39*	-5	71	2	-3	81
O=C1C(Cl)=C(N2CCOCC2)C(=O)N1c1cccc(Cl)c1	0.8*	6	102	2	14	.
CCCCOC(=O)c1ccc(NC(=O)CSCc2n[nH]c(=O)[nH]2)cc1	83	-9	85	0	3	97
CCOC(=O)C1CCN(C(=O)c2sc3nc(-c4ccc(F)cc4)cn3c2C)CC1	35*	14	94	4	-6	97
Cc1cc(-c2ccccc2)nc2cc(C(=O)N(Cc3ccccc3)Cc3ccccc3)nn12	40*	.	26*	.	.	99
CC(O)CNCCNCc1c(OCc2ccccc2)ccc2ccccc12 (centres undefined)	.	.	.	.	23	.
Cc1ccc(S(=O)(=O)NC(=O)NN2CCCCCC2)cc1	91	14	91	.	.	93
Cc1ccc2nc(/C(C#N)=C/c3cn[nH]c3-c3ccc(F)cc3)[nH]c2c1	14*	.	59	.	-9	87
CSc1ccc(S(=O)(=O)Nc2c(C)cccc2C)cc1	100	10	79	8	1	95
COc1cccc(N2CCN(c3c(C#N)c(C(F)(F)F)nn3C)CC2)c1	73	.	67	.	-2	96
SMILES	H69AR growth 86K	tolC growth inh	HUVEC inhibit	Jurkat viability	Ecoli WT expand	Lung fibro prol
Cc1cc(C(=O)CSc2nnc(Nc3ccccc3)s2)c(C)n1CC1CCCO1 (centres undefined)	101	17	80	-2	-8	96
Cc1csc(NC(=O)CSc2nc(C)cs2)n1	82	4	99	-4	15	108
O=C(O)CC12CSc3[nH]c(=O)sc3C1c1ccccc1OC2=O (centres undefined)	96	-6	96	-4	-1	97
N#Cc1c(SCC(N)=O)nsc1SCc1ccccc1Cl	92	2	80	1	-6	93
CCOC(=O)Cc1c(C)nc2c(-c3ccccc3)c(-c3ccccc3)[nH]n2c1=O	32*	.	75	.	-18	92
CSc1nc(N)nc(SCC(=O)Nc2ccc(Cl)cc2)c1C#N	.	.	.	.	-4	.
COc1cc(C2Nc3cccc4cccc(c34)N2)cc(OC)c1OC(C)=O	.	12	.	.	-5	.
CCOC(=O)c1c(C)c(C(=O)NCCOC)c(C)n1CC	92	-4	101	18	-2	99
CCC(=O)Nc1c(C#N)c2nc3ccccc3nc2n1-c1ccc(C)cc1	86	24	87	1	.	94
Cc1ccc(NC(=O)CCC(=O)NNC(=O)c2ccco2)cc1C	.	.	.	.	6	.
CC(C)(C)c1cc(NC(=O)c2cc(F)c(F)c(F)c2F)no1	35*	-15	69	-8	0	50
CCOC(=O)c1nnc(-c2ccc(C)cc2)nc1Sc1ccccc1Cl	25*	.	69	.	-8	84
Cc1cc(C)c(-n2c(C)cc(/C=C3/NC(=O)NC3=O)c2C)c(C)c1	17*	.	74	.	4	90
Cc1ccc2[nH]c3c(N4CCN(Cc5ccccc5)CC4)ncnc3c2c1	71	1	14*	.	5	77
Cc1nc(N2CCN(C(=O)c3ccco3)CC2)c2oc3ccccc3c2n1	95	8	69	.	.	102
O=C(c1ccc(COc2ccc(Cl)cc2)o1)N1CCN(Cc2ccc3c(c2)OCO3)CC1	101	96*	101	7	-19	101
CCOC(=O)c1c(C)c(C(=O)Nc2cc(F)ccc2F)c(C)n1C	20*	3	55	40*	.	66
O=c1cc(N2CCN(c3ccc(F)cc3)CC2)[nH]c(=O)n1C1CCCCC1	35*	-4	60	5	-13	84
CCN(Cc1ccccc1)S(=O)(=O)c1ccc2oc(C(=O)O)c(C)c2c1	92	13	89	-7	0	101
COc1ccc(O)c(-c2cn[nH]c2-c2cccs2)c1	95	15	89	-1	-6	90
CC(=O)c1ccc(NC(=O)c2ccc3nc(-c4ccco4)c(-c4ccco4)nc3c2)cc1	2.4*	.	49	.	-7	86
Nc1nc(-c2cccnc2)nn1S(=O)(=O)c1ccccc1	91	1	96	0	.	101
O=S(=O)(/C=C/c1ccccc1)n1cnc2ccccc21	20*	-3	84	-6	4	68
